In the library only some 4.7% were active in any assay of this set; here they are far more common.
MC4R ag barr = MC4R agonists recruiting beta-arrestin, primary screen, cell-based, luminescence, agonist arm of biased-ligand search; 360,000 tested, 0.98% active; U2OS MC4R beta-arrestin complementation; percent of melanotan II response, DMSO zero; activation, % at 8.9 µM; AID 540308, 2011;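 active = activation above a per-plate cutoff, the mean activation of sample wells on that plate plus 3 SD, cut at about 8% in these data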
AHR act = AHR activators, primary screen, cell-based, luminescence, luciferase reporter, human. Aryl hydrocarbon receptor (Homo sapiens), P35869. AHR-responsive luciferase reporter cells. activation, % at 5 µM. 320,000 tested, 2.5% active. AID 2796, 2010; in the data active = activation above about 47%
Target sequence (P35869 whole entry, looked up): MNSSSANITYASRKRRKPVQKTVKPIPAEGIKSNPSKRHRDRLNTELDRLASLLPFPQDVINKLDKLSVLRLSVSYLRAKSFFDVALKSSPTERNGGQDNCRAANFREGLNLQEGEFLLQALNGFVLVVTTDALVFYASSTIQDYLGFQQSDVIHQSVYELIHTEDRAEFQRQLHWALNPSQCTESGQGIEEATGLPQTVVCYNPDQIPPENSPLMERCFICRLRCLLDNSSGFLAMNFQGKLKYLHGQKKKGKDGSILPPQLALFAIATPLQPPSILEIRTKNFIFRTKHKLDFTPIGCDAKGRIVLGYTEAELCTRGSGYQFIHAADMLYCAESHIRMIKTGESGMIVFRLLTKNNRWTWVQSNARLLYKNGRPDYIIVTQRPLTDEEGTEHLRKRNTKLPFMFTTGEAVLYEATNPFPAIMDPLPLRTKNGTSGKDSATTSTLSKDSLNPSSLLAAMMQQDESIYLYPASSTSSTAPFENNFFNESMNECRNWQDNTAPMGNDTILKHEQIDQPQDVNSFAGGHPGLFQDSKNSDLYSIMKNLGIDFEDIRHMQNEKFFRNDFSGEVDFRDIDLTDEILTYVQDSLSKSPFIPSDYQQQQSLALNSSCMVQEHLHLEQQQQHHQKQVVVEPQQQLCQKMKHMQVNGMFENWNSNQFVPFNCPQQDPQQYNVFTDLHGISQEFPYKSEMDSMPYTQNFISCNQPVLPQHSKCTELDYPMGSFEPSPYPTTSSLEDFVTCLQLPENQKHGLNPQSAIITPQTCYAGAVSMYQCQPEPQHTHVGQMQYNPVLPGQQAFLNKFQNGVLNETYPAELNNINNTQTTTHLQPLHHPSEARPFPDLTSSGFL
MC4R antag cAMP = MC4R antagonists of cAMP signaling, primary screen, cell-based, TR-FRET, antagonist arm of biased-ligand search. Melanocortin receptor 4 (Homo sapiens), P32245. MC4R-expressing cells, MTII-stimulated cAMP, LANCE TR-FRET. inhibition, % at 6.5 µM. 360,000 tested, 0.48% active. AID 540295, 2011;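 active = inhibition above its plate's cutoff, the mean of tested wells on that plate plus 3 SD, cut at about 29% in these data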
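Material: human MC4R-expressing U2OS cells. Probe or stimulus: Melanotan II challenge. Dosing: 6.5 µM single dose. Times: 30-min compound, 1-h challenge, 1-h detection, room temperature. Technique: TR-FRET with Eu-cAMP and labeled anti-cAMP, 671 nm. Replication: singlicate.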
FXN GAA850 act = FXN promoter activators, primary screen, cell-based, luciferase luminescence, HEK293 lucGAA850; HEK293 lucGAA850 FXN promoter luciferase reporter, 24 h; percent of 10 µM SAHA response; activation, % at 6 µM; 360,000 tested, 0.56% active; AID 540364, 2011;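 active = activation above the average of all compounds screened plus 3 SD, cutoff fixed separately per campaign, cut at about 7.5% in these data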
HTR2A ag = mouse Htr2a agonists via beta-arrestin recruitment, primary screen, cell-based, luminescence | CHO-K1 mHTR2A beta-arrestin complementation; percent of 30 µM serotonin response | AID 624169, 2012 | activation, % at 7.6 µM | 5-hydroxytryptamine receptor 2A (Mus musculus), P35363 | 360,000 tested, 0.66% active;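 active = activation above a run cutoff, the mean activation of all tested compounds plus 3 SD, cut at about 14% in these data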
A number is an active result; – = inactive; · = not tested or not shown.

SMILES	MC4R ag barr	AHR act	MC4R antag cAMP	FXN GAA850 act	HTR2A ag
COc1cc2c(cc1OC)/C(=C/C(=O)c1cccc([N+](=O)[O-])c1)NCC2	–	79	–	–	–
Cc1c(C(=O)Nc2ccc3c(c2)OCO3)oc2ccccc12	–	76	–	–	–
C=CCn1c(SCC(=O)NCC2CCCO2)nc2c([nH]c3ccccc32)c1=O (centres undefined)	–	55	–	–	–
CC(/C=N/NC(=O)C(O)c1ccccc1)=C\c1ccccc1 (centres undefined)	–	–	–	7.8	–
C/C(=N\Nc1nc2ccccc2[nH]1)c1cc2ccccc2o1	–	53.8	–	–	–
Cc1nn(C)cc1/C=N/NC(=S)Nc1ccc(Cl)cc1Cl	–	–	–	–	–
O=CN1Cc2[nH]c3ccccc3c2N(c2ccc(Cl)cc2)C1=O	–	65	–	–	–
Cc1onc(-c2ccccc2)c1C(=O)NNC(=O)c1ccccc1	–	–	–	–	–
O=C1C(Oc2ccccc2)C(c2ccc3c(c2)OCO3)N1CCc1ccc(F)cc1 (centres undefined)	–	71	–	–	–
Cc1cc(C)cc(-n2nnc3ccccc3c2=O)c1	–	·	–	–	–
O=C1C(=C(I)I)c2ccccc2-c2ccccc21	–	·	–	–	–
COc1cc(C(=O)OCC(=O)NCCC2=CCCCC2)ccc1OCC(C)C	9.2	–	–	–	–
COc1cc(NC(=O)c2ccco2)c(C(=O)OCC(=O)c2c[nH]c3ccccc23)cc1OC	–	55	–	–	–
C(=C\c1ccccc1)/C=N/Nc1nc2ccccc2s1	–	–	–	–	–
Cc1onc(-c2ccccc2)c1C(=O)NNC(=O)c1ccccc1O	–	78.4	–	–	–
O=C(CSc1ccccc1)Nc1nc2ccccc2[nH]1	–	–	–	–	–
CC(=O)C[C@H](O)CC(=O)[C@H]1OC(=O)CCCCCCCc2ccccc21	–	–	–	–	–
Cc1ccc(Nc2nc(C(=O)NCc3ccco3)cs2)cc1	–	52.4	–	–	–
O=C(NNc1nc2cc3c(cc2s1)OCCO3)c1ccc(F)cc1	–	–	–	–	–
Cc1c(C)n(CC(O)CN2CCOCC2)c2ccccc12 (centres undefined)	–	–	–	–	–
Cc1ccc2[nH]c3c(NCCN4CCOCC4)ncnc3c2c1	–	·	–	–	–
O=C1CC(c2ccccc2)=Nc2ccccc2N1	–	75	–	–	–
CC(=O)Nc1nc(-c2ccc(Cl)cc2)ns1	–	84	–	–	–
O=C(CSc1ccccc1F)NCCCN1CCCC1=O	–	–	–	–	–
CC(=O)N1CCc2cc(S(=O)(=O)CCC(=O)N(C)Cc3ccco3)ccc21	–	–	–	–	–
SMILES	MC4R ag barr	AHR act	MC4R antag cAMP	FXN GAA850 act	HTR2A ag
O=C(Cc1nc(=O)c2ccccc2s1)Nc1ccccc1	–	50.0	–	–	–
CCOc1ccccc1-c1nc(C(N)=O)c2[nH]c(=O)n(-c3cccc(C)c3)c2n1	–	63.9	–	–	–
COc1ccc(-n2cc3c(-c4cccc(Br)c4)nnc(C)c3n2)cc1	–	61	–	–	–
CC(C)CNC(=O)COC(=O)c1c2c(nc3ccccc13)/C(=C/c1cccs1)CC2	9.5	–	–	–	–
O=S(=O)(c1ccc(SCc2c(F)cccc2Cl)nc1)N1CCCC1	–	·	–	–	–
Cc1cc(C)cc(NC(=O)COc2coc(CN3CCc4ccccc43)cc2=O)c1	9.2	–	–	–	–
COc1cc(CC(=O)OC2CCOC2=O)cc(OC)c1OC (centres undefined)	–	–	–	–	–
O=C(c1ccccc1)c1ccc(O)cc1O	–	–	–	–	–
CC(=O)OC[C@]1(OC(C)=O)C[C@@]23CC[C@H]4[C@@](C)(CCC[C@@]4(C)C(=O)O)[C@@H]2CC[C@@H]1C3	–	–	–	–	–
COc1ccc(/C=N/NC(=O)c2sc(C)nc2C)cc1	–	56	–	–	–
COc1cc(NS(=O)(=O)c2ccc(NC(=O)/C=C/c3cccc([N+](=O)[O-])c3)cc2)ncn1	–	103.6	–	–	–
CCCn1c(-c2ccccc2)cc(SC)c(C#N)c1=O	–	–	–	–	–
Cn1ncc(Cl)c1C(=O)NC1CCCC1	–	–	–	–	–
CCCn1c(/C=N/Nc2nc3ccccc3[nH]2)nc2ccccc21	–	·	–	–	–
Cc1ccc(NC(=O)c2ccc(Cn3cc(Br)cn3)o2)cc1	–	60	–	–	–
Clc1ccccc1OCCn1ccnc1	–	–	–	–	–
CCCOC(=O)c1ccc(Oc2cn[nH]c2-c2ccc(O)cc2O)cc1	9.5	–	–	–	–
COc1ccc(/C=N/Nc2cc(C)nc3ccc(Br)cc23)cc1	16	71	–	–	–
CCc1noc(C)c1C(=O)Nc1nc2c(C)cccc2s1	–	–	–	–	–
COc1ccc(C/C(C)=N\NC(=O)c2c[nH]c3ccccc23)cc1OC	–	52.8	–	–	–
CCc1c(-c2ccccc2F)ncn1Cc1cccc(-c2ccccc2)c1	·	·	·	·	–
Cc1nn(C)c(C(=O)Nc2ccc(Cl)c([N+](=O)[O-])c2)c1Cl	–	48	–	–	–
Cc1ccc(/C=N/Nc2ccccn2)s1	–	49	–	–	–
CC[C@@H](C(=O)[C@@H](C)[C@@H](O)[C@H](C)CCc1ccc(C)c(O)c1C(=O)O)[C@H]1O[C@](CC)([C@H]2CC[C@](O)(CC)[C@H](C)O2)C[C@@H]1C	89	–	–	–	193
COc1cc(/C=C2\N=C3CCCCCN3C2=O)ccc1O	–	–	–	–	–
CC(C)n1cc(/C=C2/NC(=O)NC2=O)c2ccccc21	–	74	–	–	–
O=C(NCCCN1CCN(c2ccccc2F)CC1)C1CCN(S(=O)(=O)c2cccs2)CC1	–	–	–	–	15
Cc1cccc(S(=O)(=O)N/N=c2\sc3ccccc3n2C)c1	–	66.4	–	–	–
